# “And” between values parts separate entries of the source, which are not always exact repeats. Identical values can stand only once. “Also recorded” adds a separate entry of the source. Like-named read-outs stand apart in the source and are kept apart here.
# Columns and labels:
# OXE receptor [1] = biological target: T1, OXE receptor (Homo sapiens, UniProt Q8TDS5); settings: cited from earlier work
# OXE receptor [2] = settings: cited from earlier work
# OXE receptor [3] = biological target: T1, OXE receptor; assay: 5-oxo-ETE-induced calcium mobilization in indo-1-loaded neutrophils; format: cell-based; settings: for Effect on 5-oxo-ETE-induced calcium mobilization: compound 10 μM
# OXE receptor [4] = biological target: T1, OXE receptor; assay: Agonist activity: calcium mobilization in neutrophils by the compound itself; format: cell-based
# How it was run: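 Neutrophils were isolated by dextran sedimentation, Ficoll centrifugation and hypotonic lysis, then loaded with indo-1 AM. In PBS with Ca++ 1.8 mM and Mg++ 1 mM (final, added 5 min before), cells sat in a stirred cuvette at 37 °C. Fluorescence was read at excitation 331 nm and emission 410 nm. After a stable baseline, DMSO vehicle or test compound was added, and 2 min later 5-oxo-ETE (10 nM final). Digitonin (0.1% final) gave maximal fluorescence.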
# PAF = assay: Selectivity: calcium mobilization in neutrophils in response to PAF; format: cell-based, human; settings: compound 10 μM; PAF 10 nM
# How it was run: (§1)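 Neutrophils were prepared by dextran sedimentation, Ficoll and hypotonic lysis, loaded with indo-1 AM, and placed in a stirred cuvette at 37 °C in PBS with Ca++ 1.8 mM and Mg++ 1 mM. Fluorescence was read at excitation 331 nm and emission 410 nm. Vehicle or test compound was added at baseline, 5-oxo-ETE (10 nM final) 2 min later, and the second agonist 2 min after that. Digitonin (0.1% final) followed 1 min later for maximal signal.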
# [5] = Preliminary pharmacokinetic experiments in rats, oral administration; format: in vivo, rat; settings: unpublished data
# fMLP = assay: Selectivity: calcium mobilization in neutrophils in response to fMLP; format: cell-based, human; settings: compound 10 μM; fMLP 100 nM
# How it was run: as §1
# IL-8 = assay: Selectivity: calcium mobilization in neutrophils in response to IL-8; format: cell-based, human; settings: compound 10 μM; IL-8 10 nM
# How it was run: as §1
# [6] = Metabolism by rat liver homogenates in the presence of NADPH; format: in vitro ADME; settings: 20 μM, NADPH 1 mM, 60 min, 37 °C
# How it was run: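 Liver from male Sprague-Dawley rats was homogenised in ice-cold 0.25 M sucrose and spun at 600 × g for 10 min; the supernatant served as homogenate. It was incubated with test compound (20 μM) in phosphate buffer (pH 7.4, 50 mM final) with NADPH (1 mM final) for 60 min at 37 °C. Reactions were stopped with ice-cold MeOH. Products were analysed by reversed-phase C18 HPLC (22–42% acetonitrile gradient, 0.02% acetic acid) with photodiode-array UV detection.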
# [7] = Metabolism by rat liver homogenates in medium favoring β-oxidation; format: in vitro ADME; settings: medium containing ATP, CoA, L-carnitine and NAD+
# LTB4 = assay: Selectivity: calcium mobilization in neutrophils in response to LTB4; format: cell-based, human; settings: compound 10 μM; LTB4 10 nM
# How it was run: as §1
# OXE receptor [8] = biological target: T1, OXE receptor; settings: concentration of 30 μM; cited from earlier work
# eosinophils = assay: 5-oxo-ETE-induced actin polymerization in eosinophils; format: cell-based, human; settings: 5-oxo-ETE 10 nM
# neutrophils = assay: 5-oxo-ETE-induced actin polymerization in neutrophils; format: cell-based, human; settings: 5-oxo-ETE 10 nM
# How it was run: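 Unfractionated leukocytes came from healthy-donor blood by dextran sedimentation and hypotonic lysis. They were labelled with APC anti-CD49d (30 min, ice) and held at 5.5 × 10^6 cells/ml in PBS with Ca++ 1.8 mM and Mg++ 1 mM. Cells were preincubated 5 min at 37 °C with DMSO vehicle or test compound, then given 5-oxo-ETE (10 nM final) for 20 s. They were fixed in formaldehyde (8.5% final), permeabilised with lysophosphatidylcholine and stained overnight at 4 °C with NBD-phallacidin (0.3 μM final). F-actin was read by flow cytometry.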
# [9] = calcium mobilization, 5-oxo-ETE 10 nM
# T1 sequence (Q8TDS5 whole entry): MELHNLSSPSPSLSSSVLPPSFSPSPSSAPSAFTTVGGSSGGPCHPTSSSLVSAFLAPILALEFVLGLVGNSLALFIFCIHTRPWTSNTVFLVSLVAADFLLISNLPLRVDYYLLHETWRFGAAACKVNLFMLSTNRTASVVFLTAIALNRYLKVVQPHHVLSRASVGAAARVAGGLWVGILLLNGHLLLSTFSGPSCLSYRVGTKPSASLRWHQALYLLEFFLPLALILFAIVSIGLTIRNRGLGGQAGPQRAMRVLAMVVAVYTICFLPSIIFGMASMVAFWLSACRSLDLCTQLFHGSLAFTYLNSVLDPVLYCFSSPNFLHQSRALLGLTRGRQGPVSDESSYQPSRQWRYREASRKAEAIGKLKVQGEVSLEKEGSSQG
compound,measurement,setting,value
CCCCC/C=C\C[C@H](O)/C=C/C=C/C=C/C(=O)CCCC(=O)O [8-trans-5-oxo-12-HETE],Agonist activity (calcium mobilization by the compound itself),OXE receptor [1],Neither compound mobilized intracellular calcium
CCCCC/C=C\CC(=O)/C=C/C=C\C/C=C\CCCC(=O)O [12-oxo-ETE],Activation of the OXE receptor,OXE receptor [2],do not activate the OXE receptor
"CCCCCCc1c(C)c2ccccc2n1C(=O)CC(C)CC(=O)O (stereo not shown) [compound 47, 5-(2-hexyl-3-methyl-1-H-indol-1-yl)-3-methyl-5-oxo-pentanoic acid]",Antagonist potency compared with 27,OXE receptor [3]; [9],relatively little effect
CCCCCc1cc2ccccc2n1C(=O)CCCC(=O)O [compound 9],Antagonist potency compared with 10,OXE receptor [3]; [9],small decrease in potency
"CCCCCCc1cc2cc(Cl)ccc2n1C(=O)CC(C)CC(=O)O (stereo not shown) [compound 41, 5-(5-chloro-2-hexyl-1-H-indol-1-yl)-3-methyl-5-oxo-pentanoic acid]",Antagonist potency compared with 27,OXE receptor [3]; [9],relatively little effect
"CCCCCCc1cc2ccccc2n1C(=O)CC(C)CC(=O)O (stereo not shown) [compound 27, 5-(2-hexyl-1H-indol-1-yl)-3-methyl-5-oxopentanoic acid]",Increase in antagonist potency relative to 10,OXE receptor [3]; [9],over 10 times
"CCCCCCc1cc2ccccc2n1C(=O)CC(C)(C)CC(=O)O [compound 17, 5-(2-hexyl-1H-indol-1-yl)-3,3-dimethyl-5-oxopentanoic acid]",Reduction in antagonist potency relative to 10,OXE receptor [3]; [9],about 10 fold
"CCCCCCc1cc2cc(Br)ccc2n1C(=O)CC(C)CC(=O)O (stereo not shown) [compound 42, 5-(5-bromo-2-hexyl-1-H-indol-1-yl)-3-methyl-5-oxo-pentanoic acid]",Antagonist potency compared with 27,OXE receptor [3]; [9],reduced potency by several fold
"CCCCC/C=C\C/C=C\C/C=C\C=C\[C@@H](O)CCCC(=O)O [5-HETE, 5S-hydroxy-6E,8Z,11Z,14Z-eicosatetraenoic acid]",Times less potent than 5-oxo-ETE,OXE receptor [2],100 times
"CCCCCCc1c(C(=O)CCCC(=O)O)c2ccccc2n1C [compound 50, 5-(2-hexyl-1-methyl-1-H-indol-3-yl)-5-oxo-pentanoic acid]",Antagonist potency compared with 48,OXE receptor [3]; [9],slightly increased potency
"CCCCCCc1cc2ccccc2n1C(=O)CCC(=O)O [compound 29, 4-(2-Hexyl-indol-1-yl)-4-oxo-butyric acid]",Antagonist potency compared with 10,OXE receptor [3]; [9],nearly eliminated antagonist activity
"CCCCCCc1[nH]c2ccccc2c1C(=O)CCCC(=O)O [compound 48, 5-(2-Hexyl-1H-indol-3-yl)-5-oxo-pentanoic acid]",Effect on 5-oxo-ETE-induced calcium mobilization,OXE receptor [3]; 5-oxo-ETE 10 nM,modest antagonist effect
CCCCCCCCCCCc1cc2ccccc2n1C(=O)CCCC(=O)O [compound 13],Antagonist potency compared with 10,OXE receptor [3]; [9],slightly increased potency
CCCCCCc1nc2ccccc2cc1C(=O)CCCC(=O)O [quinoline derivative],Agonist activity (calcium mobilization by the compound itself),OXE receptor [4],did not act as an agonist
"CCCCC/C=C\C[C@H](O)/C=C/C=C\C=C\C(=O)CCCC(=O)O [5-oxo-12-HETE, 5-oxo-12S-hydroxy-6E,8Z,10E,14Z-eicosatetraenoic acid]",Agonist activity (calcium mobilization by the compound itself),OXE receptor [1],Neither compound mobilized intracellular calcium; also recorded: not itself affecting intracellular calcium levels
"CCCCCCc1cc2ccc(Br)cc2n1C(=O)CC(C)CC(=O)O (stereo not shown) [compound 35, 5-(6-bromo-2-hexyl-1-H-indol-1-yl)-3-methyl-5-oxo-pentanoic acid]",Increase in antagonist potency relative to 27,OXE receptor [3]; [9],approximately 3 fold
CCCCc1cc2ccccc2n1C(=O)CCCC(=O)O [compound 8],Reduction in antagonist potency relative to 10,OXE receptor [3]; [9],over 10 fold
"CCCCCCc1c(C(=O)CC(C)CC(=O)O)c2cc(Br)ccc2n1C (stereo not shown) [compound 54, 5-(5-bromo-2-hexyl-1-methyl-1-H-indol-3-yl)-3-methyl-5-oxo-pentanoic acid]",Antagonist potency compared with 53,OXE receptor [3]; [9],equipotent
"CCCCCCc1cc2ccccc2n1C(=O)CC1(CC(=O)O)CC1 [compound 25, 2-(1-(2-(2-hexyl-1H-indol-1-yl)-2-oxoethyl)cyclopropyl)acetic acid]",Antagonist potency compared with 10,OXE receptor [3]; [9],relatively little effect
"CCCC/C=C/c1cc2ccccc2n1C(=O)CCCC(=O)O [compound 14, 5-(2-Hex-1-enyl-indol-1-yl)-5-oxo-pentanoic acid]",Antagonist potency compared with 10,OXE receptor [3]; [9],reduced potency
"CCCCCCc1c(C(=O)CC(C)CC(=O)O)c2cc(Cl)ccc2n1C (racemic) [compound 53, 5-(5-Chloro-2-hexyl-1-methyl-1H-indol-3-yl)-3-methyl-5-oxo-pentanoic acid]",IC50,"OXE receptor [3]; IC50, inhibition of 5-oxo-ETE-induced calcium mobilization in neutrophils, 5-oxo-ETE 10 nM added 2 min after antagonist",28 nM and ~30 nM
same,Further increase in antagonist potency relative to 51 and 52,OXE receptor [3]; [9],over 10 fold
same,Effect on 5-oxo-ETE-induced calcium mobilization,OXE receptor [3]; 5-oxo-ETE 10 nM,completely blocked
same,Effect on calcium response to PAF,PAF,no effect
same,Appearance in the blood,[5],appear rapidly in the blood
same,Effect on calcium response to fMLP,fMLP,no effect
same,Effect on calcium response to IL-8,IL-8,no effect
same,Extent of metabolism,[6],metabolized to an even lesser extent
same,Metabolism under conditions favoring β-oxidation,[7],Negligible metabolism; also recorded: no evidence for the metabolism
same,Effect on calcium response to LTB4,LTB4,no effect
"CCCCCCCCC/C=C\c1cc2ccccc2n1C(=O)CCCC(=O)O [compound 15, (Z)-5-oxo-5-(2-(undec-1-en-1-yl)-1H-indol-1-yl)pentanoic acid]",Antagonist potency compared with 13,OXE receptor [3]; [9],little effect
"CCCCCCc1cc2ccc(OC)cc2n1C(=O)CC(C)CC(=O)O (stereo not shown) [compound 36, 5-(2-hexyl-6-methoxy-1-H-indol-1-yl)-3-methyl-5-oxo-pentanoic acid]",Antagonist potency compared with 27,OXE receptor [3]; [9],reduced potency by several fold
"CCCCCCc1c(C(=O)CCCC(=O)O)c2cc(Cl)ccc2n1C [compound 51, 5-(5-chloro-2-hexyl-1-methyl-1-H-indol-3-yl)-5-oxo-pentanoic acid]",Antagonist potency compared with 27,OXE receptor [3]; [9],less potent than 27
same,Increase in antagonist potency relative to 50,OXE receptor [3]; [9],about 10 times
"CCCCCCc1c(C(=O)CC(C)CC(=O)O)c2ccc(Cl)cc2n1C (stereo not shown) [compound 56, 5-(6-chloro-2-hexyl-1-methyl-1-H-indol-3-yl)-3-methyl-5-oxo-pentanoic acid]",Increase in antagonist potency relative to 52,OXE receptor [3]; [9],about 4 fold
O=C(O)CCCC(=O)n1ccc2ccccc21 [1(5-oxovalerate)indole],Antagonist activity,OXE receptor [8],no detectable activity
O=C(O)CCCC(=O)/C=C/C=C\C/C=C\C/C=C\CCCCCO [5-oxo-20-hydroxy-ETE],Times less potent than 5-oxo-ETE,OXE receptor [2],100 times
CCCCCC(=O)/C=C/C=C\C/C=C\C/C=C\CCCC(=O)O [15-oxo-ETE],Activation of the OXE receptor,OXE receptor [2],do not activate the OXE receptor
CCCCCCCCc1cc2ccccc2n1C(=O)CCCC(=O)O [compound 12],Antagonist potency compared with 10,OXE receptor [3]; [9],slightly increased potency
CCCCCCCc1cc2ccccc2n1C(=O)CCCC(=O)O [compound 11],Antagonist potency compared with 10,OXE receptor [3]; [9],slightly increased potency
"CSc1nc2ccc3nc(NC(=O)C(c4ccccc4)c4ccccc4)sc3c2s1 [Gue1654, 7-(methylthio)-2-[(2,2-diphenylacetyl)amino]benzo[1,2-d:4,3-d′]bisthiazole]",Times less potent than 53 and 34 in blocking actin polymerization in eosinophils,eosinophils,about 10 times
same,Times less potent than 53 and 34 in blocking actin polymerization in neutrophils,neutrophils,about 10 times
CCCCCCc1cc2ccccc2n1C(=O)CCCC(=O)O [compound 10],Effect on 5-oxo-ETE-induced calcium mobilization,OXE receptor [3]; 5-oxo-ETE 10 nM,completely abolished
"CCCCCCc1cc2ccc(Cl)cc2n1C(=O)CC(C)CC(=O)O (racemic) [compound 34, 5-(6-Chloro-2-hexyl-indol-1-yl)-3-methyl-5-oxo-pentanoic acid]",Effect on 5-oxo-ETE-induced calcium mobilization,OXE receptor [3]; 5-oxo-ETE 10 nM,completely blocked
same,Effect on calcium response to PAF,PAF,no effect
same,Appearance in the blood,[5],appear rapidly in the blood
same,Effect on calcium response to fMLP,fMLP,no effect
same,Effect on calcium response to IL-8,IL-8,no effect
same,Converted to a more polar product,[6],about 12%
same,Extent of metabolism,[6],metabolized to a small extent
same,Metabolism under conditions favoring β-oxidation,[7],Negligible metabolism; also recorded: no evidence for the metabolism
same,Effect on calcium response to LTB4,LTB4,no effect

# From publication PMC7138454 (Journal of medicinal chemistry, 2014)
